According to publication PMC4196235 (mBio, 2014):
≈ marks a conversion by molar mass, not a printed value.

Legend:
[1] = system: hybrid bacterial ribosomes carrying the mitochondrial A site; assay: cell-free translation assay, mitochondrial hybrid ribosomes; type: biochemical, Homo sapiens; conditions: firefly luciferase synthesis, mean ± SD, triplicate
Procedure, shortened: (§1)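 Hybrid 70S ribosomes purified from recombinant Mycobacterium smegmatis strains derived from a ΔrrnB single-rRNA-operon strain. Reactions contained 0.25 µM ribosomes, 4 µg firefly luciferase mRNA, 40% (vol/vol) M. smegmatis S100 extract, 200 µM amino acids and 0.4 mg/ml tRNAs, with S30 premix as energy source. Serially diluted test compound added; 37°C for 35 min, stopped on ice. Luciferase luminescence read; IC50 from dose-response curves; mean ± SD, triplicate.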

[2] = system: hybrid bacterial ribosomes carrying the mitochondrial mutant A1555G deafness A site; assay: cell-free translation assay, mitochondrial deafness hybrid ribosomes; type: biochemical, Homo sapiens; conditions: firefly luciferase synthesis, mean ± SD, triplicate
Procedure, shortened: as §1

[3] = system: hybrid bacterial ribosomes carrying the cytoplasmic A site; assay: cell-free translation assay, cytosolic hybrid ribosomes; type: biochemical, Homo sapiens; conditions: firefly luciferase synthesis, mean ± SD, triplicate
Procedure, shortened: as §1

outer hair cells = assay: quantification of outer hair cell loss in cochlear surface preparations; type: in vivo; conditions: guinea pig, 140 mg/kg, 14 days
Procedure, shortened: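 Guinea pigs dosed subcutaneously once daily for 14 days. After the final ABR (3 weeks post-treatment), cochleae were split into apical, middle and basal segments. Segments were permeabilized in 3% Triton X-100 for 30 min at RT, washed in PBS and stained with rhodamine phalloidin (1:100) for 1 h at RT. Consecutive 0.19-mm fields from the apex were scored blind for missing outer hair cells against a normative database.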

[4] = general toxicity in the guinea pig chronic ototoxicity study; type: in vivo
Procedure, shortened: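 Male Hartley guinea pigs, about 200 g initially, acclimated 1 week. […] Animals were followed for death and body weight through the study, which included ABR testing before treatment and 3 weeks after treatment ended.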

[5] = system: recombinant bacterial ribosomes with point mutation G1491C in the A site; assay: cell-free ribosomal translation assay, G1491C mutant; type: biochemical, Mycobacterium smegmatis
Procedure, shortened: (§2)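 Purified 70S hybrid ribosomes, wild-type or carrying the single A-site point mutation, came from M. smegmatis strains with a single rRNA operon. Each was translated with firefly luciferase mRNA, 40% (vol/vol) M. smegmatis S100 extract, amino acids, 0.4 mg/ml tRNAs and S30 premix energy, plus serially diluted test compound, for 35 min at 37°C. Luciferase luminescence gave IC50s (triplicate means ± SD), expressed as mutant/wild-type IC50 ratio.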

[6] = system: recombinant bacterial ribosomes with point mutation A1408G in the A site; assay: cell-free ribosomal translation assay, A1408G mutant; type: biochemical, Mycobacterium smegmatis
Procedure, shortened: as §2

[7] = system: rabbit reticulocyte ribosomes; assay: in vitro translation in rabbit reticulocyte lysate; type: biochemical; conditions: firefly luciferase synthesis, mean ± SD, triplicate
Procedure, shortened: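 Cell-free translation in rabbit reticulocyte lysate with firefly luciferase mRNA and serially diluted test compound. Incubated 37°C for 35 min, stopped on ice, then luciferase luminescence measured. IC50 is the concentration halving functional luciferase synthesis, taken from dose-response curves; mean ± SD, triplicate.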

[8] = system: mitochondrial hybrid ribosomes; assay: ribosomal damage index; type: biochemical, Homo sapiens; conditions: 1/IC50 × misreading at IC50/misreading in the absence of the drug × 100
Procedure, shortened: (§3)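 Misreading gain-of-function assay: firefly luciferase mRNA with His245 CAC replaced by near-cognate Arg245 CGC, alongside wild-type firefly mRNA, translated in vitro with renilla luciferase mRNA as internal control. Misreading is the mutant firefly/renilla ratio relative to the wild-type firefly/renilla ratio.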

[9] = system: mitochondrial A1555G mutant hybrid ribosomes; assay: ribosomal damage index, mitochondrial A1555G mutant hybrid; type: biochemical, Homo sapiens; conditions: 1/IC50 × misreading at IC50/misreading in the absence of the drug × 100
Procedure, shortened: as §3

[10] = system: cytosolic hybrid ribosomes; assay: ribosomal damage index, cytosolic hybrid; type: biochemical, Homo sapiens; conditions: 1/IC50 × misreading at IC50/misreading in the absence of the drug × 100
Procedure, shortened: as §3

[11] = system: rabbit reticulocyte ribosomes; assay: ribosomal damage index, native cytosolic eukaryotic ribosomes; type: biochemical; conditions: 1/IC50 × misreading at IC50/misreading in the absence of the drug × 100
Procedure, shortened: as §3

[12] = system: Staphylococcus aureus (MRSA) isolates; assay: MIC by broth microdilution, clinical isolates; type: cell-based
Procedure, shortened: (§4)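 Clinical isolates from a university diagnostic microbiology department. MIC determined by broth microdilution in microtiter plates, incubated overnight.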

[13] = system: Escherichia coli isolates; assay: MIC by broth microdilution, clinical isolates; type: cell-based
Procedure, shortened: as §4

S. aureus MRSA AG041 = assay: neutropenic murine model of Staphylococcus aureus septicemia; type: in vivo; conditions: at the highest dose tested; subcutaneous (Fig. 2C and F)

## NCC1OC(OC2C(CO)OC(OC3C(O)C(N)CC(N)C3OC3OC(CO)C(OCCCc4ccccc4)C(O)C3N)C2O)C(N)C(O)C1O (stereo not shown) [4′-O-(3-Phenylpropyl) paromomycin]
[1]
  IC50 with eukaryotic A sites in the ribosome: Mitochondrial wild-type: 49.85 ± 15.39 µg/mL
[2]
  IC50 with eukaryotic A sites in the ribosome: Mitochondrial mutant A1555G: 105.68 ± 39.23 µg/mL
[3]
  IC50 with eukaryotic A sites in the ribosome: Cytosolic wild-type: 268.57 ± 54.97 µg/mL

## NC[C@@H]1O[C@H](O[C@H]2[C@@H](O)[C@H](O[C@@H]3[C@@H](O)[C@H](N)C[C@H](N)[C@H]3O[C@H]3O[C@@H]4CO[C@@H](CCc5ccccc5)O[C@H]4[C@H](O)[C@H]3N)O[C@@H]2CO)[C@H](N)[C@@H](O)[C@@H]1O [4′,6′-O-(3-Phenylpropylidene) paromomycin]
[1]
  IC50 with eukaryotic A sites in the ribosome: Mitochondrial wild-type: 305.7 ± 74.1 µg/mL
[2]
  IC50 with eukaryotic A sites in the ribosome: Mitochondrial mutant A1555G: 126.9 ± 54.4 µg/mL
[3]
  IC50 with eukaryotic A sites in the ribosome: Cytosolic wild-type: 150.5 ± 28.0 µg/mL

## CNC(C)C1CCC(N)C(OC2C(N)CC(N)C(OC3OCC(C)(O)C(NC)C3O)C2O)O1 (stereo not shown) [Gentamicin]
Outer hair cells
  loss of outer hair cells in cochleae: steep rise of hair cell loss from the middle cochlea to complete loss at the base
Outer hair cells; listed as gentamicin
  loss of outer hair cells in cochleae: extensive loss of outer hair cells
[4]; doses below 160 mg/kg
  signs of general toxicity: significant weight loss
[4]; doses exceeding 160 mg/kg
  signs of general toxicity: death

## NC[C@@H]1O[C@H](O[C@H]2[C@@H](O)[C@H](O[C@@H]3[C@@H](O)[C@H](N)C[C@H](N)[C@H]3O[C@H]3O[C@H](CO)[C@@H](O)[C@H](O)[C@H]3N)O[C@@H]2CO)[C@H](N)[C@@H](O)[C@@H]1O [Paromomycin]
[5]
  ratio of the IC50 for the C1491 mutant ribosomes to the IC50 for the wild-type ribosomes: 520
[6]
  ratio of the IC50 for the G1408 mutant ribosomes to the IC50 for the wild-type ribosomes: 13
[1]
  IC50 with eukaryotic A sites in the ribosome: Mitochondrial wild-type: 50.66 ± 13.33 µg/mL
[2]
  IC50 with eukaryotic A sites in the ribosome: Mitochondrial mutant A1555G: 5.77 ± 2.32 µg/mL
[3]
  IC50 with eukaryotic A sites in the ribosome: Cytosolic wild-type: 9.89 ± 2.73 µg/mL
[7]
  IC50 with eukaryotic A sites in the ribosome: Rabbit reticulocytes: 9.55 ± 4.94 µg/mL
[8]
  Ribosomal damage index: Mitochondrial wild-type: 5.0
[9]
  Ribosomal damage index: Mitochondrial mutant A1555G: 125.0
[10]
  Ribosomal damage index: Cytosolic wild-type: 40.0
[11]
  Ribosomal damage index: Rabbit ribosomes: 120.0
[12]; S. aureus (MRSA) clinical isolate AG 038
  MIC: 4 µg/mL (≈ 6.5 µM)
[12]; S. aureus (MRSA) clinical isolate AG 039
  MIC: > 256 µg/mL
[12]; S. aureus (MRSA) clinical isolate AG 042
  MIC: > 256 µg/mL
[12]; S. aureus (MRSA) clinical isolate AG 044
  MIC: 4 to 8 µg/mL (≈ 6.5 to 13 µM)
[12]; S. aureus (MRSA) clinical isolate AG 045
  MIC: 4 µg/mL (≈ 6.5 µM)
[13]; E. coli clinical isolate AG 001
  MIC: 16 to 32 µg/mL (≈ 26 to 52 µM)
[13]; E. coli clinical isolate AG 002
  MIC: 8 to 16 µg/mL (≈ 13 to 26 µM)
[13]; E. coli clinical isolate AG 003
  MIC: 8 to 16 µg/mL (≈ 13 to 26 µM)
[13]; E. coli clinical isolate AG 055
  MIC: 8 to 16 µg/mL (≈ 13 to 26 µM)
S. aureus MRSA AG041
  bacterial burden in the kidney: below detectable limits

## NC[C@@H]1O[C@H](O[C@H]2[C@@H](O)[C@H](O[C@@H]3[C@@H](O)[C@H](N)C[C@H](N)[C@H]3O[C@H]3O[C@H](CO)C[C@H](O)[C@H]3N)O[C@@H]2CO)[C@H](N)[C@@H](O)[C@@H]1O [4′ Deoxy paromomycin]
[1]
  IC50 with eukaryotic A sites in the ribosome: Mitochondrial wild-type: 74.1 ± 12.4 µg/mL
[2]
  IC50 with eukaryotic A sites in the ribosome: Mitochondrial mutant A1555G: 24.2 ± 10.5 µg/mL
[3]
  IC50 with eukaryotic A sites in the ribosome: Cytosolic wild-type: 28.4 ± 13.8 µg/mL
[7]
  IC50 with eukaryotic A sites in the ribosome: Rabbit reticulocytes: 17.3 ± 4.2 µg/mL
